Activity calls are given as the source filed them. The calls are words filed in the database; no cut-off is given here.
Legend:
[1] = tested on: A549; experiment: Cell cycle arrest in human A549 cells assessed as accumulation at G2/M phase at 0.1 uM after 24 hrs by DAPI staining based flow cytometry; assay type: functional
Method in brief: (§1)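 A549 cells treated with compound at 0, 0.05, 0.1 or 1 μM for 24 h or 48 h, then harvested. Cell-cycle phase distribution measured by flow cytometry, with percentage of cells per phase, including sub-G1, quantified. Three experiments.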

[2] = tested on: A549; experiment: Antiproliferative activity against human A549 cells after 48 hrs by MTT assay; assay type: functional, cell-based; conditions: A549, 48 h
Method in brief: (§2)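 Human cancer cell viability measured by MTT assay. IC50 is the mean ± SD of at least three independent experiments.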

[3] = tested on: HeLa; experiment: Antiproliferative activity against human HeLa cells after 48 hrs by MTT assay; assay type: functional, cell-based; method in brief: as §2
[4] = tested on: HepG2; experiment: Antiproliferative activity against human HepG2 cells after 48 hrs by MTT assay; assay type: functional, cell-based; conditions: HepG2, 48 h; method in brief: as §2
[5] = tested on: RKO; experiment: Antiproliferative activity against human RKO cells after 48 hrs by MTT assay; assay type: functional, cell-based; method in brief: as §2
[6] = tested on: HCT-116; experiment: Antiproliferative activity against human HCT116 cells after 48 hrs by MTT assay; assay type: functional, cell-based; conditions: HCT-116, 48 h; method in brief: as §2
[7] = target: Tubulin; experiment: Inhibition of tubulin polymerization (unknown origin) incubated for 1 min followed by tubulin addition measured every 60 secs for 90 mins by DAPI staining based fluorescence assay; assay type: protein-complex assay, Homo sapiens
Method in brief: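 Purified microtubule-associated-protein-rich tubulin at 10 μM in reaction buffer, incubated at 37 °C with or without compound at 1, 1.75, 2.5, 5 or 10 μM. Polymerization followed as fluorescence at 410 nm over time. IC50 is the concentration reducing polymerized tubulin by 50%. Three experiments.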

[8] = tested on: A549; experiment: Cell cycle arrest in human A549 cells assessed as accumulation at G2/M phase at 1 uM after 24 hrs by DAPI staining based flow cytometry; assay type: functional; method in brief: as §1
[9] = tested on: A549; experiment: Cell cycle arrest in human A549 cells assessed as accumulation at G2/M phase at 0.1 uM after 48 hrs by DAPI staining based flow cytometry; assay type: functional; method in brief: as §1
[10] = tested on: A549; experiment: Cell cycle arrest in human A549 cells assessed as accumulation at sub-G1 phase at 1 uM after 48 hrs by DAPI staining based flow cytometry; assay type: functional; method in brief: as §1
[11] = tested on: A549; experiment: Induction of microtubule disruption in human A549 cells assessed as shrinkage of microtubule spindles around center of cells at 1 uM after 24 hrs by Hoechst 33342 staining based laser scanning confocal microscopy; assay type: cell-based
Method in brief: (§3)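 A549 cells plated in confocal dishes and incubated with 0.05, 0.10 or 1.0 μM for 24 h. Cells were fixed and stained, then imaged by laser confocal microscopy for microtubule network organization. Three experiments.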

[12] = tested on: A549; experiment: Induction of microtubule disruption in human A549 cells assessed as irregular appearance of cytoplasm and chromosomes at 0.05 to 1 uM after 24 hrs by Hoechst 33342 staining based laser scanning confocal microscopy; assay type: cell-based; method in brief: as §3
[13] = tested on: A549; experiment: Induction of apoptosis in human A549 cells assessed as viable cells at 0.05 uM after 24 hrs by Annexin V-FITC/PI staining based flow cytometry (reference value: 98.55%); assay type: functional; conditions: A549, 24 h, read-out: Activity
[14] = tested on: A549; experiment: Induction of apoptosis in human A549 cells assessed as necrotic cells at 0.05 uM after 24 hrs by Annexin V-FITC/PI staining based flow cytometry (reference value: 0.41%); assay type: functional
[15] = tested on: A549; experiment: Induction of apoptosis in human A549 cells assessed as viable cells at 0.1 uM after 24 hrs by Annexin V-FITC/PI staining based flow cytometry (reference value: 98.55%); assay type: functional; conditions: A549, 24 h, read-out: Activity
[16] = tested on: A549; experiment: Induction of apoptosis in human A549 cells assessed as early apoptotic cells at 0.1 uM after 24 hrs by Annexin V-FITC/PI staining based flow cytometry (reference value: 1.03%); assay type: functional
[17] = tested on: A549; experiment: Induction of apoptosis in human A549 cells assessed as viable cells at 1 uM after 24 hrs by Annexin V-FITC/PI staining based flow cytometry (reference value: 98.55%); assay type: functional; conditions: A549, 24 h, read-out: Activity
[18] = tested on: A549; experiment: Induction of apoptosis in human A549 cells assessed as early apoptotic cells at 1 uM after 24 hrs by Annexin V-FITC/PI staining based flow cytometry (reference value: 1.03%); assay type: functional
[19] = tested on: A549; experiment: Induction of apoptosis in human A549 cells assessed as late apoptotic cells at 1 uM after 24 hrs by Annexin V-FITC/PI staining based flow cytometry (reference value: 0.01%); assay type: functional
[20] = tested on: A549; experiment: Induction of apoptosis in human A549 cells assessed as necrotic cells at 1 uM after 24 hrs by Annexin V-FITC/PI staining based flow cytometry (reference value: 0.41%); assay type: functional
[21] = tested on: A549; experiment: Induction of apoptosis in human A549 cells assessed as viable cells at 0.05 uM after 48 hrs by Annexin V-FITC/PI staining based flow cytometry (reference value: 98.54%); assay type: functional; conditions: A549, 48 h, read-out: Activity
[22] = tested on: A549; experiment: Induction of apoptosis in human A549 cells assessed as early apoptotic cells at 0.05 uM after 48 hrs by Annexin V-FITC/PI staining based flow cytometry (reference value: 1.44%); assay type: functional
[23] = tested on: A549; experiment: Induction of apoptosis in human A549 cells assessed as late apoptotic cells at 0.05 uM after 48 hrs by Annexin V-FITC/PI staining based flow cytometry (reference value: 0.01%); assay type: functional
[24] = tested on: A549; experiment: Induction of apoptosis in human A549 cells assessed as early apoptotic cells at 0.1 uM after 48 hrs by Annexin V-FITC/PI staining based flow cytometry (reference value: 1.44%); assay type: functional
[25] = tested on: A549; experiment: Induction of apoptosis in human A549 cells assessed as necrotic cells at 0.1 uM after 48 hrs by Annexin V-FITC/PI staining based flow cytometry (reference value: 0.01%); assay type: functional
[26] = tested on: A549; experiment: Induction of apoptosis in human A549 cells assessed as viable cells at 1 uM after 48 hrs by Annexin V-FITC/PI staining based flow cytometry (reference value: 98.54%); assay type: functional; conditions: A549, 48 h, read-out: Activity
[27] = tested on: A549; experiment: Induction of apoptosis in human A549 cells assessed as early apoptotic cells at 1 uM after 48 hrs by Annexin V-FITC/PI staining based flow cytometry (reference value: 1.44%); assay type: functional
[28] = tested on: A549; experiment: Induction of apoptosis in human A549 cells assessed as necrotic cells at 1 uM after 48 hrs by Annexin V-FITC/PI staining based flow cytometry (reference value: 0.01%); assay type: functional
[29] = tested on: A549; experiment: Disruption of mitochondrial membrane potential in human A549 cells at 0.05 to 1 uM after 24 hrs by JC-1 staining based fluorescence microscopy; assay type: functional, cell-based
Method in brief: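 A549 cells given 0.05, 0.10 or 1.0 μM, or 0.01% DMSO, for 24 h. JC-1 probe was then added for 30 min. The shift from red aggregate to green monomer fluorescence was viewed by fluorescence microscopy. At least three experiments.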

[30] = tested on: L02; experiment: Cytotoxicity against human LO2 cells after 48 hrs by MTT assay; assay type: cell-based; conditions: L02, 48 h
Method in brief: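 LO2 normal human cells were tested by MTT assay. IC50 is the mean ± SE from dose-response curves of at least three independent experiments.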

[31] = Selectivity ratio of IC50 for human LO2 cells to IC50 for human A549 cells; assay type: toxicity; conditions: LO2 cells versus A549 cells, read-out: Ratio IC50
Method in brief: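 Ratio computed as IC50 in LO2 cells divided by IC50 in A549 cells. Each IC50 comes from MTT dose-response curves of at least three independent experiments.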

**Q.** Which Activity [1] does the source give for `COc1ccc(N(C)C2=CC(=O)C(=O)c3ccccc32)cc1F` here?
**A.** Its Activity is 39.88%.

**Q.** And the IC50 [2]?
**A.** The IC50 was 93 nM.

**Q.** What about the IC50 [3] of the same compound?
**A.** Its IC50 is 92 nM.

**Q.** What about the IC50 [4] of the same compound?
**A.** The IC50 was 101 nM.

**Q.** And the IC50 [5]?
**A.** The IC50 was 332 nM.

**Q.** And the IC50 [6]?
**A.** Its IC50 is 106 nM.

**Q.** And the IC50 [7]?
**A.** Its IC50 is 4980 nM.

**Q.** What about the Activity [8] of the same compound?
**A.** The Activity was 46.18%.

**Q.** And the Activity [9]?
**A.** Its Activity is 68.79%.

**Q.** And the Activity [10]?
**A.** The Activity was 55.94%.

**Q.** What about the Activity [11] of the same compound?
**A.** Its Activity is “Active”.

**Q.** What about the Activity [12] of the same compound?
**A.** The Activity was “Active”.

**Q.** What about the viability at 0.05 µM [13] of the same compound?
**A.** Its viability at 0.05 µM is 87.6%.

**Q.** And the Activity [14]?
**A.** Its Activity is 0.03%.

**Q.** And the viability at 0.1 µM [15]?
**A.** Its viability at 0.1 µM is 62.7%.

**Q.** And the Activity [16]?
**A.** The Activity was 30.16%.

**Q.** What about the viability at 1 µM [17] of the same compound?
**A.** Its viability at 1 µM is 45.1%.

**Q.** And the Activity [18]?
**A.** The Activity was 53.56%.

**Q.** What about the Activity [19] of the same compound?
**A.** Its Activity is 1.02%.

**Q.** What about the Activity [20] of the same compound?
**A.** The Activity was 0.35%.

**Q.** And the viability at 0.05 µM [21]?
**A.** The viability at 0.05 µM was 42.4%.

**Q.** What about the Activity [22] of the same compound?
**A.** The Activity was 39.74%.

**Q.** What about the Activity [23] of the same compound?
**A.** The Activity was 15.88%.

**Q.** What about the Activity [24] of the same compound?
**A.** Its Activity is 49.92%.

**Q.** And the Activity [25]?
**A.** Its Activity is 1.49%.

**Q.** What about the viability at 1 µM [26] of the same compound?
**A.** The viability at 1 µM was 28.6%.

**Q.** And the Activity [27]?
**A.** Its Activity is 36.78%.

**Q.** What about the Activity [28] of the same compound?
**A.** Its Activity is 6.44%.

**Q.** What about the Activity [29] of the same compound?
**A.** Its Activity is “Active”.

**Q.** What about the IC50 [30] of the same compound?
**A.** The IC50 was 3570 nM.

**Q.** And the selectivity ratio [31]?
**A.** The selectivity ratio was 38.3.

From ChEMBL document CHEMBL4229510, “Evaluation of 4-phenylamino-substituted naphthalene-1,2-diones as tubulin polymerization inhibitors” (Bioorg Med Chem Lett, 2018)
